Measurements as given in ChEMBL document CHEMBL1156445, “The rapamycin-binding domain of the protein kinase mammalian target of rapamycin is a destabilizing domain” (J Biol Chem, 2007).
The source made the active and inactive calls. The calls are words filed in the database; no cut-off is given here.

How the values were obtained:
Assay type in all cases: cell-based
[1] = test system: NIH3T3; assay: Effect on stability of FKBP12-rapamycin binding domain N2043S stop codon mutant expressed in mouse NIH3T3 cells assessed as increase in yellow fluorescent protein fluorescence level at 1 uM after 24 hrs by flow cytometry
Procedure, shortened: (§1)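 FRB (mTOR residues 2015-2114, wild-type or mutant) fused to N-terminus of YFP in pBMN. NIH3T3 cells stably transduced with retrovirus from ΦNX cells; 293T cells transiently transfected (wild-type only). Cells mock-treated or given 1 μM iRap for 24 h, then trypsinized, PBS-washed and analysed by flow cytometry (10,000 events). Mean fluorescence intensity, triplicate.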

[2] = Activation of FKBP12-rapamycin binding domain A2020V I2021T D2096G stop codon mutant in african green monkey COS1 cells after 16 hrs assessed as induction of secreted alkaline phosphatase expression assay; conditions: COS-1, 16 h
Procedure, shortened: (§2)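 COS-1 cells co-transfected by electroporation with Gal4BD-FKBP (pBJ5-GF3E), VP16AD-FRB (pBJ5-FRBVE, wild-type or mutant FRB) and SeAP reporter (pG5IL2SX). Cells treated in quadruplicate for 16 h with iRap (0.5-500 nM) or rapamycin (0.05-50 nM). SeAP read as fluorescence from methylumbelliferylphosphate substrate. EC50 derived from curve fits of mean (±SEM).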

[3] = Activation of FKBP12-rapamycin binding domain H2024R stop codon mutant protein in african green monkey COS1 cells after 16 hrs assessed as induction of secreted alkaline phosphatase expression assay; conditions: COS-1, 16 h; procedure, shortened: as §2
[4] = test system: 293T; assay: Effect on stability of wild-type FKBP12-rapamycin binding domain protein expressed in human 293T cells assessed as increase in yellow fluorescent protein fluorescence level at 1 uM after 24 hrs by flow cytometry; procedure, shortened: as §1
[5] = Activation of FKBP12-rapamycin binding domain I2021T K2045E E2049G M2057T E2083K stop codon mutant in african green monkey COS1 cells after 16 hrs assessed as induction of secreted alkaline phosphatase expression assay; conditions: COS-1, 16 h; procedure, shortened: as §2
[6] = Activation of FKBP12-rapamycin binding domain I2021V stop codon mutant in african green monkey COS1 cells after 16 hrs assessed as induction of secreted alkaline phosphatase expression assay; conditions: COS-1, 16 h; procedure, shortened: as §2
[7] = Activation of FKBP12-rapamycin binding domain I2021T E2029G L2037S stop codon mutant in african green monkey COS1 cells after 16 hrs assessed as induction of secreted alkaline phosphatase expression assay; conditions: COS-1, 16 h; procedure, shortened: as §2
[8] = test system: NIH3T3; assay: Effect on stability of FKBP12-rapamycin binding domain H2024R stop codon mutant expressed in mouse NIH3T3 cells assessed as increase in yellow fluorescent protein fluorescence level at 1 uM after 24 hrs by flow cytometry; procedure, shortened: as §1
[9] = Activation of FKBP12-rapamycin binding domain N2043S stop codon mutant in african green monkey COS1 cells after 16 hrs assessed as induction of secreted alkaline phosphatase expression assay; conditions: COS-1, 16 h; procedure, shortened: as §2
[10] = Activation of FKBP12-rapamycin binding domain R2110 mutant in african green monkey COS1 cells after 16 hrs assessed as induction of secreted alkaline phosphatase expression assay; conditions: COS-1, 16 h; procedure, shortened: as §2
[11] = Activation of FKBP12-rapamycin binding domain S2069P stop codon mutant in african green monkey COS1 cells after 16 hrs assessed as induction of secreted alkaline phosphatase expression assay; conditions: COS-1, 16 h; procedure, shortened: as §2
[12] = test system: NIH3T3; assay: Effect on stability of wild-type FKBP12-rapamycin binding domain protein expressed in mouse NIH3T3 cells assessed as increase in yellow fluorescent protein fluorescence level at 100 nM after 24 hrs by flow cytometry
Procedure, shortened: (§3)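 NIH3T3 cells stably transduced with wtFRB-YFP, treated with iRap (10 nM to 10 μM). YFP fluorescence monitored by flow cytometry over 24 h, 10,000 events per sample. Mean fluorescence intensity expressed relative to the overall highest value; duplicate.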

[13] = Activation of FKBP12-rapamycin binding domain S2069P M2079I stop codon mutant in african green monkey COS1 cells after 16 hrs assessed as induction of secreted alkaline phosphatase expression assay; conditions: COS-1, 16 h; procedure, shortened: as §2
[14] = Activation of FKBP12-rapamycin binding domain I2017V E2033G stop codon mutant in african green monkey COS1 cells after 16 hrs assessed as induction of secreted alkaline phosphatase expression assay; conditions: COS-1, 16 h; procedure, shortened: as §2
[15] = Activation of FKBP12-rapamycin binding domain C2085R stop codon mutant in african green monkey COS1 cells after 16 hrs assessed as induction of secreted alkaline phosphatase expression assay; conditions: COS-1, 16 h; procedure, shortened: as §2
[16] = Activation of FKBP12-rapamycin binding domain M2026V E2049G stop codon mutant in african green monkey COS1 cells after 16 hrs assessed as induction of secreted alkaline phosphatase expression assay; conditions: COS-1, 16 h; procedure, shortened: as §2
[17] = test system: NIH3T3; assay: Effect on stability of FKBP12-rapamycin binding domain T2068S E2080G stop codon mutant expressed in mouse NIH3T3 cells assessed as increase in yellow fluorescent protein fluorescence level at 1 uM after 24 hrs by flow cytometry; procedure, shortened: as §1
[18] = test system: NIH3T3; assay: Effect on stability of FKBP12-rapamycin binding domain K2066R D2077G stop codon mutant expressed in mouse NIH3T3 cells assessed as increase in yellow fluorescent protein fluorescence level at 1 uM after 24 hrs by flow cytometry; procedure, shortened: as §1
[19] = Activation of FKBP12-rapamycin binding domain T2064I Y2074H K2090R stop codon mutant in african green monkey COS1 cells after 16 hrs assessed as induction of secreted alkaline phosphatase expression assay; conditions: COS-1, 16 h; procedure, shortened: as §2
[20] = Activation of FKBP12-rapamycin binding domain mutant in african green monkey COS1 cells after 16 hrs assessed as induction of secreted alkaline phosphatase expression assay; conditions: COS-1, 16 h; procedure, shortened: as §2
[21] = Activation of FKBP12-rapamycin binding domain I2021T M2058V G2061D K2066R K2090R S2091L stop codon mutant in african green monkey COS1 cells after 16 hrs assessed as induction of secreted alkaline phosphatase expression assay; conditions: COS-1, 16 h; procedure, shortened: as §2
[22] = Activation of FKBP12-rapamycin binding domain E2067G stop codon mutant in african green monkey COS1 cells after 16 hrs assessed as induction of secreted alkaline phosphatase expression assay; conditions: COS-1, 16 h; procedure, shortened: as §2
[23] = test system: NIH3T3; assay: Effect on stability of wild-type FKBP12-rapamycin binding domain protein expressed in mouse NIH3T3 cells assessed as increase in yellow fluorescent protein fluorescence level at 10 nM after 24 hrs by flow cytometry; procedure, shortened: as §3
[24] = Activation of FKBP12-rapamycin binding domain T2068S E2080G stop codon mutant in african green monkey COS1 cells after 16 hrs assessed as induction of secreted alkaline phosphatase expression assay; conditions: COS-1, 16 h; procedure, shortened: as §2
[25] = test system: NIH3T3; assay: Effect on stability of wild-type FKBP12-rapamycin binding domain protein expressed in mouse NIH3T3 cells assessed as increase in yellow fluorescent protein fluorescence level at 1 uM after 24 hrs by flow cytometry; procedure, shortened: as §1
[26] = Activation of FKBP12-rapamycin binding domain stop codon>Leu mutant in african green monkey COS1 cells after 16 hrs assessed as induction of secreted alkaline phosphatase expression assay; conditions: COS-1, 16 h; procedure, shortened: as §2
[27] = Activation of FKBP12-rapamycin binding domain K2066R D2077G stop codon mutant in african green monkey COS1 cells after 16 hrs assessed as induction of secreted alkaline phosphatase expression assay; conditions: COS-1, 16 h; procedure, shortened: as §2
[28] = Activation of FKBP12-rapamycin binding domain I2021T W2023R K2045L S2112P stop codon mutant in african green monkey COS1 cells after 16 hrs assessed as induction of secreted alkaline phosphatase expression assay; conditions: COS-1, 16 h; procedure, shortened: as §2
[29] = Activation of FKBP12-rapamycin binding domain I2021T A2100V stop codon mutant in african green monkey COS1 cells after 16 hrs assessed as induction of secreted alkaline phosphatase expression assay; conditions: COS-1, 16 h; procedure, shortened: as §2
[30] = test system: NIH3T3; assay: Effect on stability of wild-type FKBP12-rapamycin binding domain protein expressed in mouse NIH3T3 cells assessed as increase in yellow fluorescent protein fluorescence level at 10 uM after 24 hrs by flow cytometry; procedure, shortened: as §3
[31] = Activation of wild-type FKBP12-rapamycin binding domain protein in african green monkey COS1 cells after 16 hrs assessed as induction of secreted alkaline phosphatase expression assay; conditions: COS-1, 16 h; procedure, shortened: as §2

With `CO[C@@H]1C[C@H](C[C@@H](C)[C@@H]2CC(=O)[C@H](C)/C=C(\C)[C@@H](O)[C@@H](OC)C(=O)[C@H](C)C[C@H](C)/C=C/C=C/C=C(\C)[C@@H](c3[nH]c4ccccc4c3C)C[C@@H]3CC[C@@H](C)[C@@](O)(O3)C(=O)C(=O)N3CCCC[C@H]3C(=O)O2)CC[C@H]1O` the Activity [1] was 8, the EC50 [2] was 41.7 nM and the EC50 [3] was 14.4 nM. The Activity [4] was “Active”, the EC50 [5] was 29.7 nM and the EC50 [6] was 28.1 nM. It also gave an EC50 [7] of 88.8 nM, an Activity [8] of 4 and an EC50 [9] of 24.9 nM. For the same molecule, the EC50 [10] was 250 nM, the EC50 [11] was 42.7 nM and the Activity [12] was “Active”. It also gave an EC50 [13] of 39.1 nM, an EC50 [14] of 23 nM and an EC50 [15] of 33.4 nM. For the same molecule, the EC50 [16] was 39 nM, the Activity [17] was 5 and the Activity [18] was 7. The EC50 [19] was 22.1 nM, the EC50 [20] was 32.6 nM and the EC50 [21] was 100 nM. For the same molecule, the EC50 [22] was 45.1 nM, the Activity [23] was “Active” and the EC50 [24] was 19.3 nM. For the same molecule, the Activity [25] was 10, the EC50 [26] was 26 nM and the EC50 [27] was 20.4 nM. The EC50 [28] was 31.4 nM, the EC50 [29] was 67.4 nM and the Activity [30] was “Active”. It also gave an EC50 [31] of 20.5 nM.
